Compounds with a hit are over-represented: about 1.9% of the library has one in this group of screens.
SUMO1 PPI mod – alters human SUMO1 binding to SIM partners; SUMO1 binding to a labelled peptide, TR-FRET, 1 h; inhibition, % at 20 µM; 360,000 compounds, 0.33% hits; in the data active = inhibition above about 37%
Target sequence (P63165 whole entry, looked up): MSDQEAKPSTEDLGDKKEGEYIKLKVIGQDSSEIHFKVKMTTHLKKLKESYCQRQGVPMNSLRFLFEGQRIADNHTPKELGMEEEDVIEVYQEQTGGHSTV
CSN deneddyl inh – blocks human CSN-mediated cullin deneddylation; Q92905; Purified CSN, SCF-Nedd8-OG deneddylation, fluorescence polarization; inhibition, % at 12.5 µM; 360,000 compounds, 0.38% hits; AID 651999;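 active = pattern-corrected inhibition above about 35%, with an unprinted fluorescence ratio check between 0.5 and 1.5, limit read from the data, passing the limit was not always enough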
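assay system = purified human Csn5 enzyme expressed in HEK293T cells | amount = 0.24 nM enzyme | buffer or medium = Tris/NaCl/DTT buffer, pH 7.5 | reagent = 10 nM SCFSkp2-Nedd8OG | compound = one concentration, 12.5 µM, 0.25% DMSO | times = 90 min reaction at room temperature | signal = FP | read-out basis = % inhibition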
STEP inh – blocks human striatal-enriched tyrosine phosphatase; P54829; recombinant STEP, OMFP fluorogenic substrate, fluorescence; inhibition, % at 20 µM; 360,000 compounds, 0.25% hits; AID 588621;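 active = inhibition at 20 µM, scaled per plate between control wells, above about 37%, limit read from the data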
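Measure: Control-normalized % inhibition with plate pattern correction | Test system: STEP phosphatase, cell-free reaction | Medium: pH 6.0 Bis-Tris with DTT and Tween 20 | Technique: Fluorescence, 480/540 nm | Times: Reaction 20 min, ambient temperature | Doses: Single compound dose of 20 µM, 1% DMSO final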
DNMT1 block – inhibitors of human DNMT1. P26358. DNMT1 molecular beacon, Hinp1I cleavage, fluorescence. inhibition (reported as % activation of signal), % at 10 µM. 360,000 compounds, 0.83% hits. AID 588458; in the data active = inhibition above about 50%
Scp-1 inhibitor – Scp-1 (human) phosphatase inhibition; Q9GZU7; Recombinant Scp1, phosphopeptide, malachite green phosphate absorbance; inhibition, % at 20 µM; 340,000 compounds, 0.88% hits;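 active = inhibition above about 50% at 20 µM, limit read from the data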
Target sequence (Q9GZU7 76-261 limits assumed): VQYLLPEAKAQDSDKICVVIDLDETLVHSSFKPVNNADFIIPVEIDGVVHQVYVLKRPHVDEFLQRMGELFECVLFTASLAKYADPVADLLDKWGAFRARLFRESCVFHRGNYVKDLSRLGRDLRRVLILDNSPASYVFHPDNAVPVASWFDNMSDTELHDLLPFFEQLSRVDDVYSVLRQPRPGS
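Test system: SCP-1 phosphatase catalytic domain, residues 76-261; measured by: colorimetric phosphate reagent with accelerator and stabiliser, absorbance at 630 nm; timing: enzyme reaction 45 min at room temperature, colour 5 min, stabilisation 30 min; also added: Phosphorylated 17-residue peptide substrate; compound dosing: one concentration, 20 µM, with 1.0% DMSO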
LMPTP inh – blocks human LMPTP phosphatase; P24666; recombinant LMPTP-A, OMFP fluorogenic substrate, fluorescence intensity; inhibition, % at 20 µM; 360,000 compounds, 0.22% hits; AID 651560;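 active = compounds that cut the enzyme signal by at least half of the control window in the single-dose screen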
Target sequence (P24666 whole entry, looked up): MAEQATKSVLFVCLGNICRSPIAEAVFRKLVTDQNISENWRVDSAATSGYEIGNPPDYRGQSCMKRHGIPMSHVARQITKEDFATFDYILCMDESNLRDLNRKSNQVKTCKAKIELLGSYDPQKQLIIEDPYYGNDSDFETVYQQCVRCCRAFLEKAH
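Assay system: LMPTP-A enzyme. Input: 0.625 nM LMPTP-A final. Probe or stimulus: 400 µM OMFP. Compound dosing: single 20 µM dose. Schedule: 50 min dark incubation at room temperature. Detection: fluorescence intensity of OMFP turnover product. Read-out: percent inhibition versus substrate-only and uninhibited controls. Benchmarks: no-enzyme low control, uninhibited high control.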
Beacon interf DR – shows spectral interference in the DNMT1 beacon assay | shares compounds with DNMT1 block | molecular beacon fluorescence, spectral interference counter-screen | IC50, µM | 200 tested, under 10 active; call rule not given here
DNMT1 inh conf – DNMT1 inhibition confirmation, single concentration; shares compounds with DNMT1 block; 2,300 compounds, 8% hits; DNMT1 molecular beacon HinP1I cleavage, fluorescence; inhibition, % at 10 µM;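 active = average inhibition of at least 30% in the single-concentration confirmation test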
DNMT1 interf – counter-screen for DNMT1 inhibitors: spectral interference | shares compounds with DNMT1 block | DNMT1 molecular beacon spectral interference counterscreen, fluorescence 485/520 | 2,300 compounds, 1% hits | activation (fluorescence interference), % at 10 µM;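 active = activation of at least 30% at 10 µM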;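 note: DNMT1 catalytic domain with a HinP1I cleavage step and a FAM/dabcyl DNA beacon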
Large screens that a line does not name were inactive (follow-up assays come after a bar, where shown).

Cc1ccsc1/C=N/N=C/c1sccc1C	DNMT1 block 56.0 | DNMT1 inh conf inactive | DNMT1 interf inactive
COc1ccc(-c2c(C#Cc3ccc(N(C)C)cc3)c3ccccc3n2C)cc1	DNMT1 block 57 | DNMT1 inh conf inactive | DNMT1 interf inactive
N#Cc1ccccc1/C=N/Nc1nc(-c2ccccc2)c2cc(Br)ccc2n1	DNMT1 block 73 | DNMT1 inh conf inactive | DNMT1 interf inactive
O=C(O)CCCC(=O)OCc1c(-c2ccccc2)ncc2ccccc12	none
N#Cc1c(SCC(=O)Nc2nc3ccc(Br)cc3s2)sc2c(O)cc(=O)[nH]c12	DNMT1 block 80, Scp-1 inhibitor 54, LMPTP inh 53 | Beacon interf DR inactive | DNMT1 inh conf inactive | DNMT1 interf inactive
O=C(N/N=C/c1ccc([N+](=O)[O-])o1)c1cc2c(ccc3ccccc32)o1	STEP inh 95, DNMT1 block 85, Scp-1 inhibitor 94, LMPTP inh 79 | DNMT1 inh conf inactive | DNMT1 interf inactive
CCOC(=O)C1(Cc2ccccc2C)CCCN(C(=O)CCn2nccc2C)C1 (stereo not drawn)	none
CCCCc1cc(=O)oc2cc(C)c(CN3CCCC3)c(O)c12	DNMT1 block 96 | DNMT1 inh conf inactive | DNMT1 interf inactive
CCOC(=O)c1c2ccc(OCC(=O)N/N=C/c3ccc(C)cc3)cc2n2ccccc12	DNMT1 block 72 | DNMT1 inh conf inactive | DNMT1 interf inactive
Oc1ccc(C2=NNC(c3ccc(O)cc3)=NN2)cc1	none
CC(CC(=O)c1cccs1)CC(=O)c1cccs1	none
O=Cc1cn(-c2ccccc2)nc1-c1cc2c(ccc3ccccc32)oc1=O	DNMT1 block 53 | DNMT1 inh conf inactive | DNMT1 interf inactive
CCOC(=O)c1cc(NC(=O)Nc2ccc(Br)cc2)c(C)nc1C	none
Cc1ccc(C(=O)Nc2ccc3c4c(cccc24)CC3)cc1[N+](=O)[O-]	none
Oc1c(CN2CCOCC2)cc(CN2CCOCC2)cc1CN1CCOCC1	DNMT1 block 87 | DNMT1 inh conf inactive | DNMT1 interf inactive
CCOc1ccc(N(CC(=O)NC(C(C)C)C(C)C)S(=O)(=O)c2ccc(OC)c(OC)c2)cc1	none
O=C(CN1C(=O)/C(=C/c2ccco2)SC1=S)NC1CCS(=O)(=O)C1 (stereo not drawn)	STEP inh 45.1, DNMT1 block 75.9, Scp-1 inhibitor 58.4 | DNMT1 inh conf inactive | DNMT1 interf inactive
COc1ccc2c3c(cccc13)C(=O)CC2	DNMT1 block 128 | DNMT1 inh conf inactive | DNMT1 interf 37
Cc1cccc2c(SCC(=O)NCC3CCCO3)nc(-c3ccc(F)cc3)nc12 (stereo not drawn)	none | DNMT1 inh conf inactive | DNMT1 interf inactive
CCC(=O)Oc1ccc2c(c1)O/C(=C\c1ccco1)C2=O	none
O=C(c1cccc(-n2cccc2)c1)N1CCN(S(=O)(=O)c2ccccc2)CC1	SUMO1 PPI mod 75.8, DNMT1 block 96.8 (no result: Scp-1 inhibitor) | DNMT1 inh conf inactive | DNMT1 interf inactive
O=[N+]([O-])c1ccccc1CNC(Cc1ccccc1)c1ccccc1 (stereo not drawn)	none
Cc1ccc(C(C(=O)NC2CCCCC2)N(Cc2cccnc2)C(=O)c2csnn2)cc1 (stereo not drawn)	none
CC(C)(C)OC(=O)N1CCN(c2ccc(NC(=O)c3ccco3)cc2)CC1	none
O=C1NC(=S)N/C1=C/c1cccn1-c1ccc([N+](=O)[O-])cc1	DNMT1 block 55 | DNMT1 inh conf inactive | DNMT1 interf inactive
Cn1cc([N+](=O)[O-])c(C(=O)NC2CCCC2)n1	none
Cc1ccc(C)n1/N=C1/NC(=O)CS1	CSN deneddyl inh 46, DNMT1 block 90 | DNMT1 inh conf inactive | DNMT1 interf inactive
CC1CCCCC12NC(=O)N(CC(=O)NC(=O)NCc1ccco1)C2=O (stereo not drawn)	none
O=C(/C=C/c1ccco1)c1cccc([N+](=O)[O-])c1	DNMT1 block 62 | DNMT1 inh conf inactive | DNMT1 interf inactive
CC1=NN(c2cccc(C(=O)O)c2)C(=O)/C1=C\C=C\c1ccco1	STEP inh 41, DNMT1 block 106, Scp-1 inhibitor 80 | Beacon interf DR inactive | DNMT1 inh conf 107 | DNMT1 interf inactive
Cn1cc(/C=C(\C#N)C(=O)Nc2cccc([N+](=O)[O-])c2)c2ccccc21	DNMT1 block 61 | DNMT1 inh conf inactive | DNMT1 interf inactive

Screens (PubChem)
